# Measurements pooled from the literature.
# Lines come from different studies, so protocols differ.
# Target: Serine/threonine-protein kinase PLK1 (PLK1, Homo sapiens, UniProt P53350)
Compound,effect on,method,concentration,remaining binding
C[C@H]1CCN(c2nccc(-c3cnn4ncccc34)n2)C1,binding,,1 µM,100%
C[C@@H]1CN(c2ccc3ncc(-c4ccc5[nH]nc(C6CC6)c5c4)n3n2)C[C@H](C)O1,binding,competition with immobilised ligand,50 nM,97%
CS(=O)(=O)NCC[C@H](NC(=O)c1cncc2c1cnn2-c1ccc(F)cc1)c1ccnc(S(C)(=O)=O)c1,cell-free assay,competition with immobilised ligand,1 µM,100%
N[C@@H]1CCN(c2nccc(-c3cnn4ncccc34)n2)C1,binding,,1 µM,100%
O=C(c1ccc(Nc2ncc(Cl)c(-c3cc4ccccc4s3)n2)cc1)N1CCC(N2CCCC2)CC1,binding,competition with immobilised ligand,1 µM,57%
C[C@H](c1cccc(C#N)c1)n1cc(Cl)cc(C(N)=O)c1=N,cell-free assay,competition with immobilised ligand,1 µM,89%
Cc1cnn2ncc(-c3ccnc(N(C)C)n3)c2c1,binding,,1 µM,84%
O=C(NCc1ncc(C(F)(F)F)cc1Cl)c1ccc2c(c1)C1(CCS(=O)(=O)CC1)[C@H](C1CC1)N2S(=O)(=O)c1ccc(F)cc1,cell-free assay,competition with immobilised ligand,1 µM,86%
CN(c1nccc(-c2cnn3ncccc23)n1)C1CC1,binding,,1 µM,100%
CN(C(=O)c1ccccc1)c1cc(N(C)c2ccc3c(c2)CCc2ccc(C(=O)NCCN4CCOCC4)cc2C3=O)ccc1F,cell-free assay,competition with immobilised ligand,1 µM,100%
CN(C)c1nccc(-c2cnc3ncccn23)n1,binding,,1 µM,69%
FC(F)(F)Oc1cccc(-c2cnc3ccc(-c4ccncc4)nn23)c1,cell-free assay,competition with immobilised ligand,5 µM,93%
F[C@@H]1CCN(c2nccc(-c3cnn4ncccc34)n2)C1,binding,,1 µM,100%
O=C(c1ccc(Nc2ncc(Cl)c(-c3ccc(Cl)s3)n2)cc1)N1CCC(N2CCCC2)CC1,binding,competition with immobilised ligand,1 µM,61%
N#Cc1ccccc1CSc1nnc2c(n1)[nH]c1ccccc12,binding,competition with immobilised ligand,10 µM,94%
Cc1cnc(Nc2ccc(C(=O)N3CCC(N4CCCC4)CC3)cc2)nc1-c1cc2ccccc2s1,binding,competition with immobilised ligand,1 µM,37%
CCC(=O)N[C@@H]1CC[C@H](C(=O)N(C)c2ccc(-c3nc4ccccc4o3)cc2)C1,cell-free assay,competition with immobilised ligand,1 µM,95%
C=CC(=O)N1CCC(C(=O)NCC(=O)N2CCN(c3nc(-c4cnc(N)nc4C(F)F)nc(N4CCOCC4)n3)CC2)CC1,binding,competition with immobilised ligand,1 µM,99%
COc1cc(C(=O)N2CCC(N3CCN(C)CC3)CC2)ccc1Nc1ncc2c(n1)N(C)c1ccccc1C(=O)N2C,binding,competition with immobilised ligand,10 µM,0.7%
Cc1c(C(=O)O)cc(-c2ccc(C3CCNCC3)cc2)c2ccc(-c3ccc(C(F)(F)F)cc3)cc12,binding,competition with immobilised ligand,1 µM,94%
O=C(NCC1CCOCC1)c1n[nH]cc1NC(=O)c1c(F)cccc1F,binding,competition with immobilised ligand,1 µM,90%
CCCOc1ccc([C@H]2[C@H](C(=O)O)[C@@H](c3ccc4c(c3)OCO4)CN2CC(=O)Nc2c(CC)cccc2CC)cc1,cell-free assay,competition with immobilised ligand,1 µM,80%
CNC(=O)[C@@H]1CC[C@@H](n2c(-c3ccc4cnccc4c3)nc3ccc(C(=O)NCc4cccc(C(N)=O)c4)cc32)C1,binding,competition with immobilised ligand,1 µM,100%
CC1=C(C#N)C(c2ccc3c(c2)c(NC(=O)c2ccccc2C)nn3C)C(C#N)=C(C)N1,cell-free assay,competition with immobilised ligand,1 µM,85%
COc1cnc(Nc2cccc(S(N)(=O)=O)c2)nc1N1CCN(c2ccccc2)C(=O)C1,binding,competition with immobilised ligand,1 µM,80%
